Data taken from ChEMBL document CHEMBL1138555, “N-acylated and N,N'-diacylated imidazolidine-2-thione derivatives and N,N'-diacylated tetrahydropyrimidine-2(1H)-thione analogues: synthesis and antiproliferative activity” (Eur J Med Chem, 2009).
Active and inactive are the calls of the source. No cut-off for these calls is given here.

Assays:
[1] = tested on: Human immunodeficiency virus 1; assay: Antiviral activity against HIV1 in human MT4 cells assessed as prevention of virus-induced cytopathogenicity; assay type: functional, organism-based
In short: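 MT-4 cells, 1 × 10⁴ per well, with serial compound dilutions from a 100 mM DMSO stock. Infected with HIV-1 at 100 CCID50. Four-day incubation at 37 °C, then viable cells measured by MTT. Read-out is inhibition of virus-induced cytopathogenicity, assessed at non-cytotoxic concentrations.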

[2] = tested on: U-251; assay: Growth inhibition of human U251 cells after 48 hrs by sulforhodamine B assay; assay type: functional; settings: U-251, 48 h
In short: (§1)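 NCI in vitro panel screen. Compounds tested at five 10-fold dilutions, 10^-4 to 10^-8 M. Cells in 96-well plates were exposed for the last 48 h of a 72 h incubation. Viability/growth was read by sulforhodamine B protein assay. GI50 is the concentration giving 50% growth inhibition. Values beyond the tested range are reported as greater or less than the maximum or minimum concentration.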

[3] = tested on: MDA-MB-231; assay: Growth inhibition of human MDA-MB-231 cells after 48 hrs by sulforhodamine B assay; assay type: functional; settings: MDA-MB-231, 48 h
In short: (§2)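 NCI screen panel. Five 10-fold concentrations from 10^-4 to 10^-8 M. Exposure for the last 48 h of a 72 h incubation. Growth estimated by sulforhodamine B protein assay. GI50 is the concentration giving 50% growth inhibition. Where that level was not reached or was exceeded, the value is given as above or below the highest or lowest concentration tested.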

[4] = Growth inhibition of human […] cells after 48 hrs by sulforhodamine B assay; assay type: functional; in short: as §2
[5] = tested on: EKVX; assay: Growth inhibition of human EKVX cells after 48 hrs by sulforhodamine B assay; assay type: functional; in short: as §2
[6] = tested on: HOP-92; assay: Growth inhibition of human HOP92 cells after 48 hrs by sulforhodamine B assay; assay type: functional; settings: HOP-92, 48 h; in short: as §2
[7] = tested on: MCF7; assay: Growth inhibition of human MCF7 cells after 48 hrs by sulforhodamine B assay; assay type: functional; settings: MCF7, 48 h; in short: as §2
[8] = tested on: SK-MEL-5; assay: Growth inhibition of human SK-MEL-5 cells after 48 hrs by sulforhodamine B assay; assay type: functional; settings: SK-MEL-5, 48 h; in short: as §2
[9] = tested on: NCI-H322M; assay: Growth inhibition of human NCI-H322M cells after 48 hrs by sulforhodamine B assay; assay type: functional; in short: as §2
[10] = tested on: SK-OV-3; assay: Growth inhibition of human SKOV3 cells after 48 hrs by sulforhodamine B assay; assay type: functional; settings: SK-OV-3, 48 h; in short: as §2
[11] = tested on: SK-MEL-28; assay: Growth inhibition of human SK-MEL-28 cells after 48 hrs by sulforhodamine B assay; assay type: functional; settings: SK-MEL-28, 48 h; in short: as §2
[12] = tested on: DU-145; assay: Growth inhibition of human DU145 cells after 48 hrs by sulforhodamine B assay; assay type: functional; settings: DU-145, 48 h; in short: as §2
[13] = tested on: BT-549; assay: Growth inhibition of human BT549 cells after 48 hrs by sulforhodamine B assay; assay type: functional; settings: BT-549, 48 h; in short: as §2
[14] = tested on: SF-268; assay: Growth inhibition of human SF268 cells after 48 hrs by sulforhodamine B assay; assay type: functional; settings: SF-268, 48 h; in short: as §2
[15] = tested on: K562; assay: Growth inhibition of human K562 cells after 48 hrs by sulforhodamine B assay; assay type: functional; settings: K562, 48 h; in short: as §2
[16] = tested on: UO-31; assay: Growth inhibition of human UO31 cells after 48 hrs by sulforhodamine B assay; assay type: functional; settings: UO-31, 48 h; in short: as §1
[17] = tested on: SNB-75; assay: Growth inhibition of human SNB75 cells after 48 hrs by sulforhodamine B assay; assay type: functional; settings: SNB-75, 48 h; in short: as §1
[18] = tested on: T47D; assay: Growth inhibition of human T47D cells after 48 hrs by sulforhodamine B assay; assay type: functional; in short: as §1
[19] = tested on: SN12C; assay: Growth inhibition of human SN12C cells after 48 hrs by sulforhodamine B assay; assay type: functional; in short: as §1
[20] = tested on: OVCAR-3; assay: Growth inhibition of human OVCAR-3 cells after 48 hrs by sulforhodamine B assay; assay type: functional; settings: OVCAR-3, 48 h; in short: as §2
[21] = tested on: SR; assay: Growth inhibition of human SR cells after 48 hrs by sulforhodamine B assay; assay type: functional; in short: as §1
[22] = tested on: SF-539; assay: Growth inhibition of human SF539 cells after 48 hrs by sulforhodamine B assay; assay type: functional; settings: SF-539, 48 h; in short: as §2
[23] = tested on: LOX IMVI; assay: Growth inhibition of human LOXIMVI cells after 48 hrs by sulforhodamine B assay; assay type: functional; in short: as §2
[24] = tested on: RXF 393; assay: Growth inhibition of human RXF393 cells after 48 hrs by sulforhodamine B assay; assay type: functional; settings: RXF 393, 48 h; in short: as §2
[25] = tested on: SK-MEL-2; assay: Growth inhibition of human SK-MEL-2 cells after 48 hrs by sulforhodamine B assay; assay type: functional; settings: SK-MEL-2, 48 h; in short: as §2
[26] = tested on: HT-29; assay: Growth inhibition of human HT-29 cells after 48 hrs by sulforhodamine B assay; assay type: functional; settings: HT-29, 48 h; in short: as §2
[27] = tested on: OVCAR-4; assay: Growth inhibition of human OVCAR4 cells after 48 hrs by sulforhodamine B assay; assay type: functional; settings: OVCAR-4, 48 h; in short: as §2
[28] = tested on: COLO 205; assay: Growth inhibition of human COLO205 cells after 48 hrs by sulforhodamine B assay; assay type: functional; settings: COLO 205, 48 h; in short: as §2
[29] = tested on: HL-60(TB); assay: Growth inhibition of human HL-60(TB) cells after 48 hrs by sulforhodamine B assay; assay type: functional; settings: HL-60, 48 h
In short: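 NCI 60-cell-line screen protocol: cells exposed to compound at five 10-fold dilutions from 10^-4 to 10^-8 M for the last 48 h of a 72 h incubation. Sulforhodamine B protein assay estimated viability/growth. GI50 (50% growth inhibition) derived; where not reached or exceeded, reported as greater or less than the highest or lowest concentration tested.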

[30] = tested on: IGROV-1; assay: Growth inhibition of human IGROV1 cells after 48 hrs by sulforhodamine B assay; assay type: functional; settings: IGROV-1, 48 h; in short: as §2
[31] = tested on: KM12; assay: Growth inhibition of human KM12 cells after 48 hrs by sulforhodamine B assay; assay type: functional; settings: KM12, 48 h; in short: as §2
[32] = tested on: UACC-62; assay: Growth inhibition of human UACC62 cells after 48 hrs by sulforhodamine B assay; assay type: functional; settings: UACC-62, 48 h; in short: as §1
[33] = tested on: Malme-3M; assay: Growth inhibition of human MALME-3M cells after 48 hrs by sulforhodamine B assay; assay type: functional; in short: as §2
[34] = tested on: NCI-H23; assay: Growth inhibition of human NCI-H23 cells after 48 hrs by sulforhodamine B assay; assay type: functional; settings: NCI-H23, 48 h; in short: as §2
[35] = tested on: A549; assay: Growth inhibition of human A549 cells after 48 hrs by sulforhodamine B assay; assay type: functional; settings: A549, 48 h; in short: as §2
[36] = tested on: HCT-15; assay: Growth inhibition of human HCT15 cells after 48 hrs by sulforhodamine B assay; assay type: functional; settings: HCT-15, 48 h; in short: as §2
[37] = tested on: OVCAR-8; assay: Growth inhibition of human OVCAR8 cells after 48 hrs by sulforhodamine B assay; assay type: functional; settings: OVCAR-8, 48 h; in short: as §2
[38] = tested on: MT4; assay: Antiproliferative activity against human MT4 cells assessed as reduction of growth by MTT assay; assay type: functional, cell-based
In short: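 MT-4 lymphoblastoid T cells (ATCC) in RPMI 1640 with 10% FCS, penicillin/streptomycin, checked for mycoplasma. 1 × 10⁴ mock-infected cells per well with serial dilutions from a 100 mM DMSO stock. Incubated 4 days at 37 °C, viable cells counted by MTT. IC50 versus untreated controls by linear regression. Mean of three separate experiments.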

[39] = tested on: MOLT-4; assay: Growth inhibition of human MOLT4 cells after 48 hrs by sulforhodamine B assay; assay type: functional; settings: MOLT-4, 48 h; in short: as §2
[40] = tested on: CCRF-CEM; assay: Growth inhibition of human CCRF-CEM cells after 48 hrs by sulforhodamine B assay; assay type: functional; in short: as §2
[41] = tested on: CAKI-1; assay: Growth inhibition of human Caki1 cells after 48 hrs by sulforhodamine B assay; assay type: functional; settings: CAKI-1, 48 h; in short: as §2
[42] = tested on: NCI-H460; assay: Growth inhibition of human NCI-H460 cells after 48 hrs by sulforhodamine B assay; assay type: functional; settings: NCI-H460, 48 h; in short: as §2
[43] = tested on: ACHN; assay: Growth inhibition of human ACHN cells after 48 hrs by sulforhodamine B assay; assay type: functional; in short: as §2
[44] = tested on: SNB-19; assay: Growth inhibition of human SNB19 cells after 48 hrs by sulforhodamine B assay; assay type: functional; settings: SNB-19, 48 h; in short: as §1
[45] = tested on: TK-10; assay: Growth inhibition of human TK10 cells after 48 hrs by sulforhodamine B assay; assay type: functional; settings: TK-10, 48 h; in short: as §1
[46] = tested on: PC-3; assay: Growth inhibition of human PC3 cells after 48 hrs by sulforhodamine B assay; assay type: functional; settings: PC-3, 48 h; in short: as §2
[47] = tested on: MDA-MB-435; assay: Growth inhibition of human MDA-MB-435 cells after 48 hrs by sulforhodamine B assay; assay type: functional; settings: MDA-MB-435, 48 h; in short: as §2
[48] = tested on: SW-620; assay: Growth inhibition of human SW620 cells after 48 hrs by sulforhodamine B assay; assay type: functional; settings: SW-620, 48 h; in short: as §1
[49] = tested on: SF-295; assay: Growth inhibition of human SF295 cells after 48 hrs by sulforhodamine B assay; assay type: functional; settings: SF-295, 48 h; in short: as §2

O=C(C(=CN1CCNC1=S)C(=O)c1ccccc1)c1ccccc1
Activity [1]: inactive

N#CC(C#N)=CN1CCN(C(=O)c2ccco2)C1=S
GI50 [2]: 6.6 µM | GI50 [3]: 2.9 µM | GI50 [4]: 4.5 µM | GI50 [5]: 11.9 µM | GI50 [6]: 22.4 µM | GI50 [7]: 3.5 µM | GI50 [8]: 2.9 µM | GI50 [9]: 15.5 µM | GI50 [10]: 33.1 µM | GI50 [11]: 12.5 µM | GI50 [12]: 5.5 µM | GI50 [13]: 6.9 µM | GI50 [14]: 31.4 µM | GI50 [15]: 6.6 µM | GI50 [16]: 10.5 µM | GI50 [17]: 40.6 µM | GI50 [18]: 21.2 µM | GI50 [19]: 3.1 µM | GI50 [20]: 11.2 µM | GI50 [21]: 2 µM | GI50 [22]: 2.5 µM | GI50 [23]: 3.3 µM | GI50 [24]: 2.6 µM | GI50 [25]: 4.3 µM | GI50 [26]: 27.7 µM | GI50 [27]: 20.1 µM | GI50 [28]: 16.5 µM | GI50 [29]: 19.8 µM | GI50 [30]: 6.6 µM | GI50 [31]: 4.1 µM | GI50 [32]: 8.8 µM | GI50 [33]: 47.8 µM | GI50 [34]: 5.8 µM | GI50 [35]: 13.5 µM | GI50 [36]: 5.2 µM | GI50 [37]: 14.6 µM | IC50 [38]: 4.4 µM | GI50 [39]: 5.2 µM | GI50 [40]: 79.7 µM | GI50 [41]: 4.8 µM | GI50 [42]: 3.3 µM | GI50 [43]: 9.4 µM | GI50 [44]: 38.7 µM | GI50 [45]: 4.6 µM | GI50 [46]: 17.2 µM | GI50 [47]: 5.3 µM | GI50 [48]: 5.6 µM | GI50 [49]: 31.3 µM
